17 compounds from ChEMBL document CHEMBL2029266, “Discovery and evaluation of selective N-type calcium channel blockers: 6-unsubstituted-1,4-dihydropyridine-5-carboxylic acid derivatives” (Bioorg Med Chem Lett, 2012) can be followed below.

The target in data set [1] is Voltage-dependent N-type calcium channel subunit alpha-1B (Homo sapiens, UniProt Q00975). Kind of data set: Inhibition of N-type voltage-dependent calcium channel CaV2.2 in human IMR32 cells assessed as inhibition of KCl-induced increase in intracellular calcium concentration preincubated for 4 to 5 mins before KCl challenge. It is filed as cell-based, IMR-32. An outline of the steps:
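IMR-32 cells on poly-L-lysine/collagen dishes, differentiated with 1 mM dibutyl-cAMP and 2.5 µM bromodeoxyuridine for 10–14 days. Loaded with 2.5 µM fura-2/AM, 37 °C, 30 min. HEPES recording medium with 1 µM nifedipine throughout. Calcium rise evoked by 60 mM KCl for 6 s, repeated every 5 min. Compound at 0.1, 1 or 10 µM; IC50 from ≥2 independent experiments.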
(Calcium flux is commonly read through the fluorescence of an indicator in the cells.)

Data set [2] addresses L-type voltage-dependent calcium channel (Rattus norvegicus, UniProt P22002+P27732+Q02485). Kind of data set: (§1) Inhibition of L-type voltage-dependent calcium channel in Sprague-Dawley rat aorta at 10 uM by Magnus method. It is filed as tissue-based. The conditions noted are these: Sprague-Dawley, isolated rat aorta. The method in brief:
(§2)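 Rat aortic ring in organ bath, Tyrode's solution pH 7.4, 37 °C, 95% O2/5% CO2. Equilibrated 1 h at 2 g resting tension. Then exposed to high-K+ Tyrode (50 mM KCl replacing NaCl) and to normal Tyrode, 45 min each. Activity reported as inhibition or IC50.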

Data set [3] has as its target T1, Voltage-gated L-type calcium channel (Rattus norvegicus, UniProt P22002+Q02485+P27732). The data set is described as follows: Inhibition of L-type voltage-dependent calcium channel in Sprague-Dawley rat aorta by Magnus method. Format: tissue-based. An outline of the steps: as §2
Data set [4] concerns the target T1, Voltage-gated L-type calcium channel. The data set is described as §1. It is filed as tissue-based. The following applies: 10 µM. The method in brief:
as §2

Data set [5] concerns Rattus norvegicus. Kind of data set: Analgesic activity in Sprague-Dawley rat assessed as inhibition of formalin-induced pain at 3 mg/kg, po. It is filed as functional. An outline of the steps: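 Rats received formalin by footpad injection, and phase II pain responses were scored. Compound given orally. Inhibition is expressed as % versus the control group, n = 5.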
In data set [6] the test system is Rattus norvegicus. Kind of data set: Analgesic activity in Sprague-Dawley rat assessed as inhibition of formalin-induced pain at 100 mg/kg, po. It is filed as functional. The method in brief: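 Formalin injected into the rat footpad; phase II pain responses scored after oral dosing. Read-out is % inhibition relative to the control group, n = 3 animals at this dose.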

As a reminder, the IC50 is the concentration needed to halve the response being measured. The inhibition is the share of the control response that was lost under treatment. One may read the inhibition in vivo as the share of the control response that was lost under treatment.

Chain of Voltage-dependent N-type calcium channel subunit alpha-1B (Q00975 whole entry): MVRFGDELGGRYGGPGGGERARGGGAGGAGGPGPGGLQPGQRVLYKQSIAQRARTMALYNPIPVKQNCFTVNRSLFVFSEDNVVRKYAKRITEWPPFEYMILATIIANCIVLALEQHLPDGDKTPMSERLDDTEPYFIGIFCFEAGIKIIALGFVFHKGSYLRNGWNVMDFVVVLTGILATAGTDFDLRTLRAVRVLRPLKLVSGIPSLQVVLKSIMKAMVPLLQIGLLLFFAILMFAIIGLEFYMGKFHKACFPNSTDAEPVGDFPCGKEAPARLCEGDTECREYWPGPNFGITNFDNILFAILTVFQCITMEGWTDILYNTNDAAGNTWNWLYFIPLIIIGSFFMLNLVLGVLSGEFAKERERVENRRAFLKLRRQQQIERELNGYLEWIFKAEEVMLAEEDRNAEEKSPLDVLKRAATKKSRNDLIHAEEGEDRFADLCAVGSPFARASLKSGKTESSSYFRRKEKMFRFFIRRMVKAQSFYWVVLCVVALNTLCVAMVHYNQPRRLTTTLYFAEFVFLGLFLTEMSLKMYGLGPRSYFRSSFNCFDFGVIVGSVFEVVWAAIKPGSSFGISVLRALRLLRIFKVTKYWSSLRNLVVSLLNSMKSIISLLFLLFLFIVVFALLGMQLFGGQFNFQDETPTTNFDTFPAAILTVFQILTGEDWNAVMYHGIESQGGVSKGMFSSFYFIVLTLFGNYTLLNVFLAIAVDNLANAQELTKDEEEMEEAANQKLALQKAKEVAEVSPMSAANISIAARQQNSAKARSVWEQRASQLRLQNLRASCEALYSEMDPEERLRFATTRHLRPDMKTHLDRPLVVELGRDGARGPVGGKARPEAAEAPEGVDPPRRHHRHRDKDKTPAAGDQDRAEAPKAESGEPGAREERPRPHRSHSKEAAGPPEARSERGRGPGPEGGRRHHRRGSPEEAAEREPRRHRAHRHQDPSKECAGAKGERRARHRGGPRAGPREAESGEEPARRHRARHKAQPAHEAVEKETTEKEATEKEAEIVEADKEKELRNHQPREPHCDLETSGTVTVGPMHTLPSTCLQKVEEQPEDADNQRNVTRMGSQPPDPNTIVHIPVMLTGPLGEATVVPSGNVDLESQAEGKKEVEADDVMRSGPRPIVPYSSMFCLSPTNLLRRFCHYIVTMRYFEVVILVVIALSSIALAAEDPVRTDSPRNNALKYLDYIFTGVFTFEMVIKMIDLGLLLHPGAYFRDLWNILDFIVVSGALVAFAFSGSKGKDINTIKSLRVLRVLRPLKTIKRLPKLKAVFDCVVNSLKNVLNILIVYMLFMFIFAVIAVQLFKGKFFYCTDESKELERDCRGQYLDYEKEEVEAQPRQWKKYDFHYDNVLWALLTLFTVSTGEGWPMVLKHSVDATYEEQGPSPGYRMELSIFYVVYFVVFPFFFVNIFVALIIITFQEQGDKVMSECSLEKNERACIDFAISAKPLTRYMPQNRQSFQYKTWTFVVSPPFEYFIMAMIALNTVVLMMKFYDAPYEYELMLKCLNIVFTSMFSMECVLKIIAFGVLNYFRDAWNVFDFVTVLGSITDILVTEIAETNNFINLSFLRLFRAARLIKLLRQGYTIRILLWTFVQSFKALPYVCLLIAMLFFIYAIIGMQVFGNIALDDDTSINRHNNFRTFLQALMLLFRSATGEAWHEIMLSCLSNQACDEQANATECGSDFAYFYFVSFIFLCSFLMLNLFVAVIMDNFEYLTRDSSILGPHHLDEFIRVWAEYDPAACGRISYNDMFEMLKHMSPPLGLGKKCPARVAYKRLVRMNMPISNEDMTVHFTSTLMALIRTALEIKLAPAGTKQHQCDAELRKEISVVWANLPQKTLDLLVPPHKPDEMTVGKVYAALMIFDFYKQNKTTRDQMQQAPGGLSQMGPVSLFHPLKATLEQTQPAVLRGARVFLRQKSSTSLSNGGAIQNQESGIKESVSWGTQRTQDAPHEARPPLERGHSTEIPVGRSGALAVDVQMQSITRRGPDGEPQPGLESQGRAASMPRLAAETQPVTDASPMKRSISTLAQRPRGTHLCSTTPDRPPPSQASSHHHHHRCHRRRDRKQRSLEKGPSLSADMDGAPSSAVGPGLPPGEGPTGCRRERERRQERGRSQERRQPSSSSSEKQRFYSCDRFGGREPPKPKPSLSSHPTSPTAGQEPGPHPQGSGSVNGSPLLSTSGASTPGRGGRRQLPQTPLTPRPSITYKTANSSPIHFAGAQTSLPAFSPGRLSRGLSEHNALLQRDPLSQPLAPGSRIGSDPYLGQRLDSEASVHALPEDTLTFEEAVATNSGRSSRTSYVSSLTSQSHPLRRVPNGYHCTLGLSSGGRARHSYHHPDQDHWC

With `COC(OC)C1=C(C(=O)OC/C=C/c2ccccc2)C(c2cccc(Cl)c2)C(C(=O)O)=CN1` (centres undefined), in data set [1], the IC50 is 1100 nM. Further, in data set [2], the inhibition at 10 µM came out at 44%.

On to `COC(OC)C1=C(C(=O)OC/C=C/c2ccccc2)C(c2ccc(Cl)cc2)C(C(=O)O)=CN1` (centres undefined), for which, in data set [1], the IC50 amounted to 1100 nM. Also, the inhibition at 10 µM in data set [2] stood at 7.9%.

As to `COC(OC)C1=C(C(=O)OC/C=C/c2ccccc2)C(c2cc(Cl)cc(Cl)c2)C(C(=O)O)=CN1` (centres undefined), in data set [1], the concentration for half-maximal inhibition (IC50) turned out to be 1000 nM. For the same compound, the inhibition at 10 µM in data set [2] was 4%.

Consider `COC(OC)C1=C(C(=O)OC/C=C/c2ccccc2)C(c2ccc(Cl)c(Cl)c2)C(C(=O)O)=CN1` (centres undefined), for which the 50% inhibitory concentration (IC50) in data set [1] came to 520 nM. Also, the inhibition at 10 µM in data set [2] was determined as 31%.

In the case of `COc1ccc(C2C(C(=O)O)=CNC(C(OC)OC)=C2C(=O)OC/C=C/c2ccccc2)cc1Cl` (centres undefined), in data set [1], the IC50 was 1500 nM. Further, the inhibition at 10 µM in data set [2] stood at 26%.

On to `COc1c(Cl)cc(C2C(C(=O)O)=CNC(C(OC)OC)=C2C(=O)OC/C=C/c2ccccc2)cc1Cl` (centres undefined), for which the IC50 in data set [1] was 1200 nM. Also, the inhibition at 10 µM in data set [2] is 20%.

In the case of `COC(OC)C1=C(C(=O)OC/C=C/c2ccccc2)C(c2cccc(C(F)(F)F)c2)C(C(=O)O)=CN1` (centres undefined), the concentration for half-maximal inhibition (IC50) in data set [1] came out at 1100 nM. For the same compound, the inhibition at 10 µM in data set [2] amounted to 17%.

`O=C(O)C1=CNC=C(C(=O)OC/C=C/c2ccccc2)C1c1cccc(Cl)c1` (centres undefined): the 50% inhibitory concentration (IC50) was determined as 1600 nM in data set [1] and 9100 nM in data set [3].

With `O=C(O)C1=CNC=C(C(=O)OC/C=C/c2ccccc2)C1c1ccc(Cl)cc1` (centres undefined), in data set [1], the half-inhibitory concentration (IC50) is 1200 nM. For the same compound, the inhibition at 10 µM in data set [2] came out at 16%.

In the case of `O=C(O)C1=CNC=C(C(=O)OC/C=C/c2ccccc2)C1c1ccc(Cl)c(Cl)c1` (centres undefined), the IC50 in data set [1] stood at 750 nM. For the same compound, in data set [2], the inhibition at 10 µM was found to be 41%.

In the case of `O=C(O)C1=CNC=C(C(=O)OC/C=C/c2ccccc2)C1c1cccc(C(F)(F)F)c1` (centres undefined), the half-maximal inhibitory concentration (IC50) in data set [1] came out at 1200 nM. In data set [2], the inhibition at 10 µM is 40%.

`COc1ccc(C2C(C(=O)O)=CNC=C2C(=O)OC/C=C/c2ccccc2)cc1Cl` (centres undefined): in data set [1], the IC50 was found to be 1300 nM. Besides, the inhibition at 10 µM in data set [2] came out at 15%.

As to `COC(OC)C1=C(C(=O)OC/C=C/c2ccccc2)C(c2cccc(Cl)c2)C(C(=O)O)=C(C)N1` (centres undefined), in data set [1], the IC50 was 3000 nM.

Turning to `COc1c(Cl)cc(C2C(C(=O)O)=CNC=C2C(=O)OC/C=C/c2ccccc2)cc1Cl` (single isomer, unassigned; (+)), the concentration for half-maximal inhibition (IC50) was 720 nM in data set [1] and 44000 nM in data set [3]. Besides, the “inhibition (INH)” value in data set [4] is listed as 6.5%. Moreover, the inhibition in vivo at 3 mg/kg in the data set on Rattus norvegicus [5] is 35%.

Take `COc1c(Cl)cc(C2C(C(=O)O)=CNC=C2C(=O)OC/C=C/c2ccccc2)cc1Cl` (stereo in doubt; 3f): the IC50 in data set [1] was determined as 580 nM. Also, the “inhibition (INH)” value in data set [4] is reported as 19%.

In the case of `COc1c(Cl)cc(C2C(C(=O)O)=CNC=C2C(=O)OC/C=C/c2ccccc2)cc1Cl` (stereo in doubt; (-)-3f), the IC50 in data set [1] was 840 nM. Also, in data set [4], the “inhibition (INH)” value stood at 28%.

With `NCC1(CC(=O)O)CCCCC1` [GABAPENTIN], the inhibition in vivo at 100 mg/kg in the data set on Rattus norvegicus [6] is 33%.
